55 compounds from ChEMBL document CHEMBL1128427, “Novel inhibitors of the nuclear factor of activated T cells (NFAT)-mediated transcription of beta-galactosidase: potential immunosuppressive and antiinflammatory agents” (J Med Chem, 1995) can be followed below.

Experiment [1] in a line: Inhibition of nuclear factor of activated T-cells (NFAT) mediated transcription of beta-galactosidase in J.NFATZ.1 cells. The class given is functional, cell-based, T-cell.
In experiment [2] the test system is Jurkat. Put plainly: Binding affinity was measured on jurkat cell membrane using [3H3C] as radioligand. It is filed as functional, cell membranes, Homo sapiens.
Experiment [3] concerns Jurkat. Nature of the experiment: Inhibition of beta-galactosidase as expression in J.NFATZ.1 cells at 10 uM mediated by nuclear factor of activated T-cells transcription. The class given is functional.
Experiment [4] has as its system Jurkat. Nature of the experiment: Binding affinity was measured on jurkat cell membrane using [3H3C] as radioligand. It is filed as functional, cell membranes, Homo sapiens.
Experiment [5] has as its system Jurkat. Nature of the experiment: Concentration required to inhibit nuclear factor of activated T-cells mediated transcription of beta-galactosidases expression in J.NFATZ.1 cells; Not active. It is filed as functional, cell-based. The essentials: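 J.NFATZ.1 cells, 1.25×10^5 per well, were stimulated with PMA (2 ng/mL final) and ionomycin (25 μM final) in the presence of compound (0.1% DMSO final). Incubation 5 h at 37 °C. Cells were lysed and incubated 1 h at 37 °C with 4-methylumbelliferyl β-D-galactoside (10 μg/mL final, pH 7.8). Fluorescence read at […]. IC50 obtained by four-parameter logistic fit.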

Consider `CC(C)n1c(=O)n(C)c(=O)c2cn(Cc3cccc4ccccc34)cc21`, for which, in experiment [1] (T-cell), the concentration for half-maximal inhibition (IC50) worked out at 0.0215 µM. This compound showed a Ki in the experiment with Jurkat [2] of 0.0153 µM.

In experiment [1] (T-cell), `COc1cccc(Cn2cc3c(=O)n(C)c(=O)n(CC(C)C)c3c2)c1OC` returned an IC50 of 0.224 µM. In turn, `CCC(C)n1c(=O)n(C)c(=O)c2cn(C3Cc4cccc5cccc3c45)cc21` (stereo in doubt; 5g4) displayed an IC50 in experiment [1] (t-cell) of 0.048 µM. In the case of `CC(C)Cn1c(=O)n(C)c(=O)c2cc(NCc3ccc(C(C)(C)C)cc3)ccc21`, the Inhibition in the experiment on Jurkat [3] stood at 34%.

As for `CC(C)Cn1c(=O)n(C)c(=O)c2cn([C@@H](C)c3ccccc3)cc21`, the IC50 in experiment [1] (T-cell) worked out at 1.3 µM. In the experiment on Jurkat [2], this compound returned a Ki of 0.301 µM.

As to `CC(C)Cn1c(=O)n(C)c(=O)c2cn(C3Cc4ccccc4C3)cc21`, inhibition in experiment [1] (T-cell) was half-maximal at 0.312 µM (IC50). For the same compound, in the experiment with Jurkat [2], the Ki was 0.0048 µM. The like results for `COc1ccc(Cn2cc3c(c2CN2CCOCC2)c(=O)n(C)c(=O)n3CC(C)C)cc1` were, in that order, 0.8 µM and 0.315 µM. `Cc1c2c(cn1Cc1cccc3ccccc13)c(=O)n(C)c(=O)n2CC(C)C` returned an IC50 in experiment [1] (T-cell) of 0.15 µM. The same measure, in the same setting: with `COc1ccc(Cn2cc3c(=O)n(C)c(=O)n(CC(C)C)c3c2)cc1` the figure was 0.24 µM. `CC(C)Cn1c(=O)n(C)c(=O)c2ccc(NCc3ccccc3)cc21`: the Inhibition in the experiment with Jurkat [3] came out at 40%. In the case of `CC(C)Cn1c(=O)n(C)c(=O)c2cn(Cc3ccc4ccccc4c3)cc21`, the midpoint of inhibition in experiment [1] (T-cell), the IC50, lay at 0.075 µM. Moreover, the Ki in the experiment on Jurkat [4] amounted to 0.0294 µM.

For the compound `CC(C)Cn1c(=O)n(C)c(=O)c2cn(Cc3ccccc3F)cc21`, in experiment [1] (T-cell), the midpoint of inhibition, the IC50, lay at 0.63 µM. Same read-out and setting: with `CC(C)Cn1c(=O)n(C)c(=O)c2cc(NCc3ccccc3)ccc21` the figure was 4.47 µM. The compound `COc1ccc(Cn2cc3c(c2SC)c(=O)n(C)c(=O)n3CC(C)C)cc1` yielded an IC50 in experiment [1] (T-cell) of 0.36 µM. This compound also showed a Ki in the experiment with Jurkat [2] of 0.305 µM.

Regarding `CC(C)Cn1c(=O)n(C)c(=O)c2cc(CCc3ccccc3)ccc21`, the IC50 in experiment [1] (T-cell) was determined as 4.03 µM. The same measure, in the same setting: with `CCCCOc1ccc(Cn2cc3c(=O)n(C)c(=O)n(CC(C)C)c3c2)cc1` the figure was 0.19 µM; with `CC(C)Cn1c(=O)n(C)c(=O)c2cn(Cc3ccc(Cl)cc3)cc21`, 0.435 µM. The same measure, in the same setting: with `Cc1ccc(Cn2cc3c(=O)n(C)c(=O)n(CC(C)C)c3c2)cc1` the figure was 0.32 µM; with `CCn1c(=O)c2cn(Cc3cccc4ccccc34)cc2n(CC(C)C)c1=O`, 0.09 µM. The compound `CC(C)Cn1c(=O)n(C)c(=O)c2cc(NCc3ccc(C(=O)O)cc3)ccc21` yielded an Inhibition in the experiment with Jurkat [3] of 30%.

In turn, `COc1ccc(Cn2cc3c(=O)n(C)c(=O)n(CC(C)C)c3c2)cc1OC` came in with an IC50 in experiment [1] (T-cell) of 0.378 µM. The same measure, in the same setting: with `CC(C)Cn1c(=O)n(C)c(=O)c2cn(Cc3ccc(O)cc3)cc21` the figure was 0.64 µM.

`CCC(C)n1c(=O)n(C)c(=O)c2cn(C3Cc4cccc5cccc3c45)cc21` (stereo in doubt; 5g3) gave an IC50 in experiment [1] (t-cell) of 0.017 µM. Compound `CC(C)Cn1c(=O)n(C)c(=O)c2cn(C3Cc4cccc5cccc3c45)cc21` (centres undefined) returned an IC50 in experiment [1] (T-cell) of 0.008 µM. As to `COc1ccc(Cn2cc3c(=O)n(C)c(=O)n(CC(C)C)c3c2)c(OC)c1`, the midpoint of inhibition in experiment [1] (T-cell), the IC50, lay at 0.31 µM. Also, the affinity in the experiment with Jurkat [2], expressed as Ki, was 0.088 µM.

In experiment [1] (T-cell), `Cn1c(=O)c2cn(Cc3cccc4ccccc34)cc2n(CC2CC2)c1=O` showed a concentration for half-maximal inhibition (IC50) of 0.14 µM. Same read-out and setting: with `CC(C)Cn1c(=O)n(C)c(=O)c2cn(C(c3ccccc3)c3ccccc3)cc21` the figure was 1.46 µM. `CC(C)Cn1c(=O)n(C)c(=O)c2cn([C@H](C)c3ccccc3)cc21` returned an IC50 in experiment [1] (T-cell) of 1.2 µM. In the experiment on Jurkat [2], this compound displayed a Ki of 0.562 µM. The matching figures for `CC(C)Cn1c(=O)n(C)c(=O)c2c(SCCCO)n(Cc3cccc4ccccc34)cc21`: 0.006 µM and 0.0011 µM.

In experiment [1] (T-cell), `CC(C)Cn1c(=O)n(C)c(=O)c2cn(Cc3cccc4ccccc34)cc21` showed an IC50 of 0.026 µM. In the experiment with Jurkat [4], this compound gave an inhibition constant Ki of 0.023 µM. `CC(C)Cn1c(=O)n(C)c(=O)c2ccc(OCc3ccccc3)cc21` had an IC50 in experiment [1] (T-cell) of 2.05 µM. The same measure, in the same setting: with `COc1ccc(Cn2cc3c(=O)n(C)c(=O)n(CC(C)C)c3c2)cc1I` the figure was 0.166 µM; with `CC(C)Cn1c(=O)[nH]c(=O)c2cn(Cc3cccc4ccccc34)cc21`, 3 µM; with `CC(C)Cn1c(=O)n(C)c(=O)c2cn(Cc3ccc(O)c(I)c3)cc21`, 0.089 µM. For `CC(C)Cn1c(=O)n(C)c(=O)c2cn(C3CCc4ccccc43)cc21` (centres undefined), 0.186 µM corresponded to half-maximal inhibition in experiment [1] (T-cell) (IC50).

Turning to `CCn1c(=O)n(C)c(=O)c2cn(Cc3cccc4ccccc34)cc21`, the IC50 in experiment [1] (T-cell) came to 0.44 µM.

The compound `CSc1c2c(=O)n(C)c(=O)n(CC(C)C)c2cn1Cc1cccc2ccccc12` returned an IC50 in experiment [1] (T-cell) of 0.089 µM.

`CC(C)Cn1c(=O)n(C)c(=O)c2cc3c(cc21)O[C@](C)(c1ccccc1)O3`: in experiment [1] (T-cell), it took 4.48 µM to reach half-maximal inhibition (IC50).

Take `Cn1c(=O)c2cn(Cc3cccc4ccccc34)cc2n(CC2CCCCC2)c1=O`: in experiment [1] (T-cell), inhibition was half-maximal at 1.21 µM (IC50).

As to `CC(C)Cn1c(=O)n(C)c(=O)c2cc(OCc3ccccc3)ccc21`, the IC50 in experiment [1] (T-cell) worked out at 2.5 µM. The same measure, in the same setting: with `CC(C)Cn1c(=O)n(C)c(=O)c2cc3c(cc21)O[C@H](c1ccccc1)O3` the figure was 2.25 µM; with `CC(C)Cn1c(=O)n(C)c(=O)c2cn(Cc3ccccc3)cc21`, 0.87 µM. Compound `CSc1ccc(Cn2cc3c(=O)n(C)c(=O)n(CC(C)C)c3c2)cc1` yielded an IC50 in experiment [1] (T-cell) of 0.26 µM. Same read-out and setting: with `CC(C)Cn1c(=O)n(C)c(=O)c2cn(Cc3cccc(Cl)c3Cl)cc21` the figure was 1.2 µM; with `COc1cccc(Cn2cc3c(=O)n(C)c(=O)n(CC(C)C)c3c2)c1`, 0.275 µM. In experiment [1] (T-cell), `CC(O)Cn1c(=O)n(C)c(=O)c2cn(Cc3cccc4ccccc34)cc21` (centres undefined) displayed an IC50 of 3.95 µM. In the experiment on Jurkat [2], this compound displayed a Ki of 0.697 µM. With `CCC(C)n1c(=O)n(C)c(=O)c2cn(C3Cc4cccc5cccc3c45)cc21` (stereo in doubt; 5g), the IC50 in experiment [1] (t-cell) was found to be 0.0054 µM. In experiment [1] (T-cell), `CC(C)Cn1c(=O)n(C)c(=O)c2cn(Cc3ccccc3Cl)cc21` showed an IC50 of 0.26 µM. In the experiment on Jurkat [4], this compound yielded a Ki of 0.122 µM. The like results for `COc1ccccc1Cn1cc2c(=O)n(C)c(=O)n(CC(C)C)c2c1` were, in that order, 0.275 µM and 0.17 µM. The compound `COC(=O)c1ccc(CNc2ccc3c(c2)c(=O)n(C)c(=O)n3CC(C)C)cc1` returned an Inhibition in the experiment with Jurkat [3] of 35%. For `CC(C)Cn1c(=O)n(C)c(=O)c2cc(NCc3ccccc3F)ccc21`, the midpoint of inhibition in experiment [1] (T-cell), the IC50, lay at 1.32 µM. Take `CNC(=O)CCCn1c(=O)c2cn(Cc3cccc4ccccc34)cc2n(CC(C)C)c1=O`: in the experiment with Jurkat [5], the half-maximal inhibitory concentration (IC50) result was “Not Active”. As to `CC(C)Cn1c(=O)n(C)c(=O)c2cn(Cc3ccc(C(F)(F)F)cc3)cc21`, the concentration for half-maximal inhibition (IC50) in experiment [1] (T-cell) was 1.3 µM. Same read-out and setting: with `CC(C)CCn1c(=O)n(C)c(=O)c2cn(Cc3cccc4ccccc34)cc21` the figure was 0.815 µM. Consider `CC(C)Cn1c(=O)[nH]c(=O)c2cn(C3Cc4cccc5cccc3c45)cc21` (centres undefined), for which half-maximal inhibition in experiment [1] (T-cell) (IC50) required 0.66 µM. Also, the Ki in the experiment on Jurkat [2] was 0.454 µM.
